In ChEMBL document CHEMBL4304784, “Discovery of new potent dual sigma receptor/GluN2b ligands with antioxidant property as neuroprotective agents” (Eur J Med Chem, 2019):
≈ marks a conversion by molar mass, not a printed value.

Experiments:
[1] = Cytotoxicity against human Hep3B cells assessed as decrease in cell viability incubated for 48 hrs by MTT assay; format: cell-based, Hep 3B2; settings: read-out: LD50
Procedure, shortened: (§1)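 Cells kept in DMEM Glutamax with 10% FBS and antibiotic/antimycotic at 37 °C, 5% CO2. Seeded 24 h before dosing (SH-SY5Y at 2x10^3 cells/well). Compounds in DMSO serially diluted in medium, final DMSO 1.0%, exposure 48 h. MTT added for 4 h at 37 °C, read A595 minus A655. LD50 from linear regression of dose-log response curves; triplicates, three experiments, mean ± SEM.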

[2] = Cytotoxicity against human SH-SY5Y cells assessed as cell viability at 25 uM incubated for 48 hrs by MTT assay (reference value: 100 +/- 12.00%); format: cell-based; settings: read-out: Activity
Procedure, shortened: (§2)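 Cells kept in DMEM Glutamax with 10% FBS and antibiotic/antimycotic at 37 °C, 5% CO2. Plated at 2x10^3 cells/well 24 h before dosing. Compounds taken from DMSO and diluted in medium, final DMSO ≤1.0%. Exposure 48 h, then MTT added for 4 h at 37 °C. Read as A595 minus A655. Triplicates, at least three independent experiments, mean ± SEM.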

[3] = Cytotoxicity against human SH-SY5Y cells assessed as decrease in cell viability incubated for 48 hrs by MTT assay; format: cell-based; settings: read-out: LD50; procedure, shortened: as §1
SH-SY5Y = experiment: Neuroprotective activity against H2O2-induced toxicity in human SH-SY5Y cells assessed as cell viability at 25 uM pretreated for 48 hrs followed by H2O2 challenge and measured after 4 hrs by MTT assay (reference value: 18 +/- 2.64%); format: functional; settings: read-out: Activity
[4] = Cytotoxicity against human Hep3B cells assessed as cell viability at 25 uM incubated for 48 hrs by MTT assay relative to control; format: cell-based, Hep 3B2; settings: read-out: Activity; procedure, shortened: as §2
[5] = biological target: T1, Sigma intracellular receptor 2 (Rattus norvegicus, UniProt Q5U3Y7); experiment: Displacement of [3H]-di-o-tolylguanidine from sigma2 receptor in rat liver membranes in the presence of sigma1 receptor ligand (+)-pentazocine incubated for 120 mins by scintillation counting method; format: cell membranes
T1 sequence (Q5U3Y7 whole entry): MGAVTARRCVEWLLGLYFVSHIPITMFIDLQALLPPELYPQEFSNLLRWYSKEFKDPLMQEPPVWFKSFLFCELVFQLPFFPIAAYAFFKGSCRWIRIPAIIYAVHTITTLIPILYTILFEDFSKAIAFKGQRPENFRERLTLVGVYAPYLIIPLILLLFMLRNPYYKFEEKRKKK
Procedure, shortened: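 Rat liver membranes (about 100 µg protein) with 3 nM [3H]di-o-tolylguanidine in 50 mM TRIS pH 8.0 containing 500 nM (+)-pentazocine, at rt. Non-specific binding defined with 10 µM unlabeled DTG. Concentrations 10^-5 to 10^-10 M, in duplicate. 120 min, filtration, scintillation counting. Three independent experiments, mean ± SEM.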

[6] = Cytotoxicity against human HeLa cells assessed as cell viability at 50 uM incubated for 48 hrs by MTT assay relative to control; format: cell-based; settings: read-out: Activity; procedure, shortened: as §2
[7] = Cytotoxicity against human SH-SY5Y cells assessed as cell viability at 10 uM incubated for 48 hrs by MTT assay (reference value: 100 +/- 12.00%); format: cell-based; settings: read-out: Activity; procedure, shortened: as §2
[8] = Cytotoxicity against human Hep3B cells assessed as cell viability at 100 uM incubated for 48 hrs by MTT assay relative to control; format: cell-based, Hep 3B2; settings: read-out: Activity; procedure, shortened: as §2
[9] = Cytotoxicity against human SH-SY5Y cells assessed as cell viability at 50 uM incubated for 48 hrs by MTT assay (reference value: 100 +/- 12.00%); format: cell-based; settings: read-out: Activity; procedure, shortened: as §2
[10] = Selectivity ratio of Ki for sigma2 receptor in rat liver membranes to Ki for GluN1a/GluN2B (unknown origin) expressed in mouse L(tk-) cell membranes; format: cell-based
[11] = Cytotoxicity against human HeLa cells assessed as cell viability at 10 uM incubated for 48 hrs by MTT assay relative to control; format: cell-based; settings: read-out: Activity; procedure, shortened: as §2
[12] = Cytotoxicity against human Hep3B cells assessed as cell viability at 10 uM incubated for 48 hrs by MTT assay relative to control; format: cell-based, Hep 3B2; settings: read-out: Activity; procedure, shortened: as §2
[13] = Cytotoxicity against human SH-SY5Y cells assessed as cell viability at 100 uM incubated for 48 hrs by MTT assay (reference value: 100 +/- 12.00%); format: cell-based; settings: read-out: Activity; procedure, shortened: as §2
[14] = Cytotoxicity against human HeLa cells assessed as decrease in cell viability incubated for 48 hrs by MTT assay; format: cell-based; settings: read-out: LD50; procedure, shortened: as §1
[15] = biological target: Glutamate NMDA receptor; GRIN1/GRIN2B (Homo sapiens, UniProt Q05586+Q13224); experiment: Displacement of [3H]ifenprodil from GluN1a/GluN2B (unknown origin) expressed in mouse L(tk-) cell membranes after 120 mins by solid scintillation counting method
Chain of Glutamate NMDA receptor; GRIN1/GRIN2B (Q13224 whole entry, other chains not shown): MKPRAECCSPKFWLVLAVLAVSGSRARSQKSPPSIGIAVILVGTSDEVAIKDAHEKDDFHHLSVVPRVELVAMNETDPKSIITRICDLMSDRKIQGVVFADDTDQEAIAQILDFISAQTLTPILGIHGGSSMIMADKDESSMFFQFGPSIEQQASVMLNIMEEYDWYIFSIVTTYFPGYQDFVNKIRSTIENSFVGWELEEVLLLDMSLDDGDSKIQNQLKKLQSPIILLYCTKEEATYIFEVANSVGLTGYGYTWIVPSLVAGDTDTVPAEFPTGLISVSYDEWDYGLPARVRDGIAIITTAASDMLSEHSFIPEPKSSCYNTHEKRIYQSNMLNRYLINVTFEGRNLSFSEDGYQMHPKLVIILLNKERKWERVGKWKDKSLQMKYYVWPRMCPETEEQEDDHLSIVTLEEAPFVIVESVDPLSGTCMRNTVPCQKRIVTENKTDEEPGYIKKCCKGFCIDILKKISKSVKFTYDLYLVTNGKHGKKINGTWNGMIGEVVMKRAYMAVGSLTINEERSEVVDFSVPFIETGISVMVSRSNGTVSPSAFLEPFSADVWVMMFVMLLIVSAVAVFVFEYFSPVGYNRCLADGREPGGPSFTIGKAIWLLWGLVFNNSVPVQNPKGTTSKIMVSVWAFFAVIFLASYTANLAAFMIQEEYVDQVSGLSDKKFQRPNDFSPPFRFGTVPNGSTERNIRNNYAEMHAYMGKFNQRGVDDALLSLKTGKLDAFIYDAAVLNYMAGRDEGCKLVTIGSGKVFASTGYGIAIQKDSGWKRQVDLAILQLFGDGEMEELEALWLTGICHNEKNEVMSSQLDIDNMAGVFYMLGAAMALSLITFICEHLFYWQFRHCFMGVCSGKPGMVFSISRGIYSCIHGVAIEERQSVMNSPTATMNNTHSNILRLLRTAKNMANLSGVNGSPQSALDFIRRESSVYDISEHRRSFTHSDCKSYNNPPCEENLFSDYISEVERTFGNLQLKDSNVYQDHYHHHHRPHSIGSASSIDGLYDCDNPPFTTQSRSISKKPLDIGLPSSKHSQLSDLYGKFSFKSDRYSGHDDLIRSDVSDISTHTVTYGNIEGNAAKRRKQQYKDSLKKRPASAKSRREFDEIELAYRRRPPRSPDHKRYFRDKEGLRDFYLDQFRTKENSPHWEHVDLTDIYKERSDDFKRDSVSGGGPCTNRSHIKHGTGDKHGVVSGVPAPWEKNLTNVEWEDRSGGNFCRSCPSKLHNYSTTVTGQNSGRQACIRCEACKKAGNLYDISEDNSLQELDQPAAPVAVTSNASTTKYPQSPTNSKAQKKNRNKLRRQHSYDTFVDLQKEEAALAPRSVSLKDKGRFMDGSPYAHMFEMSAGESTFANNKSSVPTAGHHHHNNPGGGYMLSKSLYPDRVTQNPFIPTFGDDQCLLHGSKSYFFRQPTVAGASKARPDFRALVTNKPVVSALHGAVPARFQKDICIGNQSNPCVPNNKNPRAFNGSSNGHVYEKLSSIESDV
Procedure, shortened: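 Membranes (about 20 μg protein) from mouse L(tk-) cells stably carrying GluN1a/GluN2B, induced with 4 μM dexamethasone and 4 μM ketamine for 24 h. Incubated with 5 nM [3H]ifenprodil in 5 mM TRIS/1 mM EDTA pH 7.5 at 37 °C, 120 min. Non-specific binding defined with 10 μM ifenprodil.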

[16] = biological target: Sigma non-opioid intracellular receptor 1 (Cavia porcellus, UniProt Q60492); experiment: Displacement of [3H]-(+)-pentazocine from sigma1 receptor in guinea pig brain cortex membranes incubated for 120 mins by solid scintillation counting method; format: cell membranes
Chain of Sigma non-opioid intracellular receptor 1 (Q60492 whole entry): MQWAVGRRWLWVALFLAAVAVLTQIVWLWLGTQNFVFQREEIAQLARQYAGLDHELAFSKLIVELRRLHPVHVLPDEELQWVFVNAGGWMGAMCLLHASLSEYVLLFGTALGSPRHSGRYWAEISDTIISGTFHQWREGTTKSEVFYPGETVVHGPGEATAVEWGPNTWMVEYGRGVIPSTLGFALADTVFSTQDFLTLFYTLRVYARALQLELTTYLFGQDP
Procedure, shortened: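 Guinea pig brain cortex membranes (about 100 µg protein) with 2 nM [3H]-(+)-pentazocine in 50 mM TRIS pH 7.4 at 37 °C. Non-specific binding defined with 10 µM unlabeled (+)-pentazocine. Six concentrations, 10^-5 to 10^-10 M, in duplicate. 120 min with shaking, filtration, solid scintillator counting.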

[17] = Selectivity ratio of Ki for sigma1 receptor in guinea pig brain membranes to Ki for sigma2 receptor in rat liver membranes; format: cell membranes
[18] = Antioxidant activity assessed as H2O2 radical scavenging activity; format: functional
Procedure, shortened: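 Compounds at 0.05, 0.1, 0.2 and 0.4 mg/mL in phosphate buffer pH 7.4. 0.353 mL of 4 mM H2O2 in phosphate buffer added to 2.0 mL of each solution, absorbance read at 239 nm. Percent inhibition calculated from absorbances relative to control. Triplicate, mean ± SEM.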

[19] = Cytotoxicity against human HeLa cells assessed as cell viability at 100 uM incubated for 48 hrs by MTT assay relative to control; format: cell-based; settings: read-out: Activity; procedure, shortened: as §2
[20] = Cytotoxicity against human HeLa cells assessed as cell viability at 25 uM incubated for 48 hrs by MTT assay relative to control; format: cell-based; settings: read-out: Activity; procedure, shortened: as §2
[21] = Cytotoxicity against human Hep3B cells assessed as cell viability at 50 uM incubated for 48 hrs by MTT assay relative to control; format: cell-based, Hep 3B2; settings: read-out: Activity; procedure, shortened: as §2
[22] = Antioxidant activity assessed as ABTS radical scavenging activity incubated for 40 mins; format: functional
Procedure, shortened: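 Test compound at 0.05, 0.1, 0.2 and 0.4 mg/mL (200 µL) added to 1.8 mL ethanolic ABTS 7mM. Incubated 40 min at room temperature, absorbance read at 735 nm against ABTS solution. Percent inhibition computed from absorbances and used to derive IC50. Triplicate, mean ± SEM; ascorbic acid as reference.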

Row | Structure (SMILES) | CC50 at 48 h [1] [µM] | viability at 48 h, 25 µM [2] [%] | CC50 at 48 h [3] [µM] | viability at 25 µM (SH-SY5Y) [%] | viability at 48 h, 25 µM [4] [%] | Ki [5] [µM] | viability at 48 h, 50 µM [6] [%] | viability at 48 h, 10 µM [7] [%] | viability at 48 h, 100 µM [8] [%] | viability at 48 h, 50 µM [9] [%] | Ratio Ki [10] | viability at 48 h, 10 µM [11] [%] | viability at 48 h, 10 µM [12] [%] | viability at 48 h, 100 µM [13] [%] | CC50 at 48 h [14] [µM] | Ki [15] [µM] | Ki [16] [µM] | Ratio Ki [17] | IC50 [18] [mg/L] | IC50 [22] [mg/L] | further results
1 | COc1cc2c(cc1OC)CN(CCCCn1nc(-c3ccccc3)oc1=O)CC2 | 70 | 80 to 94 | 77 | 88 | 75 | 0.864 | 81 | 97 | 25 | 96 | 32 | 84 | 85 | 95 | 69 | 0.027 | 1.6 | 1.8 | 27.63 (≈ 67.5 µM) | 20.95 (≈ 51.2 µM) | viability at 48 h, 100 µM [19]: 39%; viability at 48 h, 25 µM [20]: 82%; viability at 48 h, 50 µM [21]: 58%
2 | O=C1CCc2ccccc2N1CCCCN1CCN(c2ccc(F)cc2)CC1 | 77 | 84 to 121 | 63 | 86 | 83 | 0.021 | 70 | 127 | 41 | 116 | 2.6 | 88 | 99 | 60 | 128 | 0.0081 | 0.016 | 0.76 | 24.04 (≈ 63 µM) | 21.34 (≈ 55.9 µM) | viability at 48 h, 100 µM [19]: 70%; viability at 48 h, 25 µM [20]: 78%; viability at 48 h, 50 µM [21]: 54%
3 | Cc1c(C)c2c(c(C)c1O)CCC(C)(C(=O)O)O2 (configuration not stated) [TROLOX] |  |  |  |  |  |  |  |  |  |  |  |  |  |  |  |  |  |  | 25.88 (≈ 103 µM) | 22.15 (≈ 88.5 µM) | 
4 | O=c1oc(-c2ccccc2)nn1CCCCN1CCN(c2ccc(F)cc2)CC1 |  |  |  |  |  | 0.686 |  |  |  |  | 10 |  |  |  |  | 0.068 | 0.383 | 0.57 |  |  | 
5 | Cc1ccc(CN(C)CCCCN2C(=O)CCc3ccccc32)c(C)c1 | 60 | 79 to 95 | 231 | 98 | 81 | 0.032 | 57 | 92 | 223 | 90 | 6.4 | 79 | 77 | 78 | 76 | 0.005 | 0.06 | 1.9 | 29.16 (≈ 83.2 µM) | 26.24 (≈ 74.9 µM) | viability at 48 h, 100 µM [19]: 47%; viability at 48 h, 25 µM [20]: 59%; viability at 48 h, 50 µM [21]: 52%
6 | COc1cc2c(cc1OC)CN(CCCCN1C(=O)CCc3ccccc31)CC2 | 67 | 77 to 84 | 36 | 73 | 70 | 0.045 | 71 | 71 | 30 | 68 | 3.7 | 80 | 75 | 37 | 83 | 0.012 | 0.116 | 2.6 | 15.37 (≈ 39 µM) | 12.35 (≈ 31.3 µM) | viability at 48 h, 100 µM [19]: 42%; viability at 48 h, 25 µM [20]: 79%; viability at 48 h, 50 µM [21]: 62%
7 | O=C1CCc2ccccc2N1CCCCN1CCN(c2ccccn2)CC1 |  |  |  |  |  | 0.073 |  |  |  |  | 0.9 |  |  |  |  | 0.078 | 0.12 | 1.6 |  |  | 
8 | O=C1CCc2ccccc2N1CCCCN1CCc2ccc([N+](=O)[O-])cc2C1 |  |  |  |  |  | 0.08 |  |  |  |  | 1.4 |  |  |  |  | 0.058 | 0.179 | 2.2 |  |  | 
9 | O=c1oc(-c2ccccc2)nn1CCCCN1CCc2ccc([N+](=O)[O-])cc2C1 |  |  |  |  |  | 0.383 |  |  |  |  | 0.9 |  |  |  |  | 0.412 | 0.829 | 2.2 |  |  | 
10 | O=c1oc(-c2ccccc2)nn1CCCCN1CCN(c2ccccn2)CC1 |  |  |  |  |  | 2.8 |  |  |  |  | 12.4 |  |  |  |  | 0.226 | 0.944 | 0.33 |  |  | 
11 | O=C1CCc2ccccc2N1CCCCN1CCC2(CC1)OCc1ccccc12 | 50 | 88 to 107 | 60 | 97 | 67 | 0.034 | 45 | 116 | 10 | 40 | 6.8 | 92 | 61 | 16 | 55 | 0.005 | 0.018 | 0.5 | 84.56 (≈ 217 µM) | 78.8 (≈ 202 µM) | viability at 48 h, 100 µM [19]: 31%; viability at 48 h, 25 µM [20]: 78%; viability at 48 h, 50 µM [21]: 38%
12 | O=c1oc(-c2ccccc2)nn1CCCCN1CCN(C2CCCCC2)CC1 | 71 | 78 to 105 | 81 | 114 | 76 | 0.093 | 46 | 81 | 143 | 75 | 4 | 62 | 72 | 105 | 76 | 0.023 | 0.035 | 0.37 | 73.07 (≈ 190 µM) | 69.25 (≈ 180 µM) | viability at 48 h, 100 µM [19]: 57%; viability at 48 h, 25 µM [20]: 48%; viability at 48 h, 50 µM [21]: 72%
13 | O=C1O[C@H]([C@@H](O)CO)C(O)=C1O [ASCORBIC ACID] |  |  |  |  |  |  |  |  |  |  |  |  |  |  |  |  |  |  | 17.11 (≈ 97.1 µM) | 13.85 (≈ 78.6 µM) | 
